Assays:
[1] = Cytotoxicity against GFP reporter gene expressing human HOG.R5 cells up to 20 ug/mL; type: cell-based
Method in brief: (§1)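 Run in parallel with the anti-HIV assay: HOG.R5 GFP reporter cultures given identical concentrations of test material but no virus; cell viability monitored after 4 days by combined microscopic and fluorometric measurement; CC50 derived.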

[2] = system: Human immunodeficiency virus 1; assay: Antiviral activity against HIV1 3B in human HOG.R5 cells by GFP-based reporter gene assay; type: functional, organism-based; settings: Human immunodeficiency virus 1, 3B
Method in brief: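 HOG.R5 GFP reporter cells in microtiter wells infected with HIV-1 IIIB (2.5 ng/mL p24) in presence of test material; GFP fluorescence read after 4 days to quantify infectivity; IC50 derived.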

[3] = Cytotoxicity against GFP reporter gene expressing human HOG.R5 cells at 10 ug/mL; type: cell-based; settings: in the assay text read “20 ug/mL” for “10 ug/mL”; method in brief: as §1
[4] = Cytotoxicity against GFP reporter gene expressing human HOG.R5 cells; type: cell-based; method in brief: as §1

Row | IC50 [2] | Structure (SMILES) | Activity [1] | Activity [3] | CC50 [4]
1 | 73.1 µM | C=C1CC[C@@H](O)[C@]2(C)CC[C@H](C(C)C)[C@@H](O)[C@H]12 | Non-toxic | Non-toxic | –
2 | 120 µM | CC(=O)CC/C(=C/C1=C(C)CCC1=O)C(C)C [LITSEACHROMOLAEVANE B] | Non-toxic | Non-toxic | –
3 | 27.5 µM | C=C1CC[C@H](C(C)(C)O)/C=C/[C@@H](C)CCC1=O [LITSEAGERMACRANE] | – | – | 63.4 µM
